In ChEMBL document CHEMBL4823260, “From High-Throughput Screening to Target Validation: Benzo[d]isothiazoles as Potent and Selective Agonists of Human Transient Receptor Potential Cation Channel Subfamily M Member 5 Possessing In Vivo Gastrointestinal Prokinetic Activity in Rodents” (J Med Chem, 2021):
≈ marks a conversion by molar mass, not a printed value.

Legend:
[1] = target: T1, Transient receptor potential cation channel subfamily M member 5 (Homo sapiens, UniProt Q9NZQ8); assay: Agonist activity at human TRPM5 expressed in CHO-K1 cells maintained at 80 mV final holding potential by syncroPatch assay; format: cell-based
T1 sequence (Q9NZQ8 whole entry): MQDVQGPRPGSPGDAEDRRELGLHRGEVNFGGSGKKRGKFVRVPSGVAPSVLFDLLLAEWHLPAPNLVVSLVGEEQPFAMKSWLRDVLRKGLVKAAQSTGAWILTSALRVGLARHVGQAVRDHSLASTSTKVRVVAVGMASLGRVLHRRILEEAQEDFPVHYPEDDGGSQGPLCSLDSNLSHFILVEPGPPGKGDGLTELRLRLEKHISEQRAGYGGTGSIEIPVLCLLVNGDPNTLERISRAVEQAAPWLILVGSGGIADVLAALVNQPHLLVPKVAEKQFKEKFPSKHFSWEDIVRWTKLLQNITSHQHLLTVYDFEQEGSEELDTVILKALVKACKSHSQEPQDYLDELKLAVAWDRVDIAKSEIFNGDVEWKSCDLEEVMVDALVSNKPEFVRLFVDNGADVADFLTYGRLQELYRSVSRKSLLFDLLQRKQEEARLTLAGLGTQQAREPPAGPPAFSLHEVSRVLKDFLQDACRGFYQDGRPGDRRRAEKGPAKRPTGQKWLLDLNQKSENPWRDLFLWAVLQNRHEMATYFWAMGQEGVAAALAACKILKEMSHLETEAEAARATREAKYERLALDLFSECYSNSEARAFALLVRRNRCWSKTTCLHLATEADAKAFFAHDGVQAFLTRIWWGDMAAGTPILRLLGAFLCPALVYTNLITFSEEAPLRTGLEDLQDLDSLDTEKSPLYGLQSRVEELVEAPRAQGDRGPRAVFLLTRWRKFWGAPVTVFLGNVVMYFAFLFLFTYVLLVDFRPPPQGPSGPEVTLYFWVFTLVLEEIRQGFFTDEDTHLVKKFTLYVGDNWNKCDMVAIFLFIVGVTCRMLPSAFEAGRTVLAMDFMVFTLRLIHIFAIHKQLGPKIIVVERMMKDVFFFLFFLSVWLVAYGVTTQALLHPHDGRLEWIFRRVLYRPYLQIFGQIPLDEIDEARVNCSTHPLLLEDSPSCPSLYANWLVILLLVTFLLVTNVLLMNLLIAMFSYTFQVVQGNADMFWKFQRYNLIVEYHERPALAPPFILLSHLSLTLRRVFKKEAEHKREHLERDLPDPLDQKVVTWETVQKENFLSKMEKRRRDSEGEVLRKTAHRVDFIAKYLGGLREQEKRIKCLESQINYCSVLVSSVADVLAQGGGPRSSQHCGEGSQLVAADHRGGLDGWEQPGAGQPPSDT
Method in brief: (§1)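 SyncroPatch 384 whole-cell recording at rt on CHO-K1 cells stably expressing human or mouse TRPM5. Intracellular solution had 2 mM Na-ATP and 5 μM free Ca2+. Cumulative doses 0.03–31.6 μM in 0.5% DMSO, 150 s each after 180 s vehicle. Current measured at the end of the +80 mV step, normalized to vehicle; pEC50 is the mean of ≥2 independent experiments.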

[2] = target: T1, Transient receptor potential cation channel subfamily M member 5; assay: Agonist activity at human TRPM5 expressed in CHO-K1 cells maintained at 80 mV final holding potential by QPatch HTX assay; format: cell-based
Method in brief: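 Whole-cell QPatch HTX recording at rt on CHO-K1 cells with stable hTRPM5. Pipette solution HEDTA-buffered to 1 μM free Ca2+, pH 7.2. Cells held at 0 mV; 0.1 Hz protocol with steps to −80/+80 mV and a ramp. Current taken at the end of the first +80 mV step, no leak subtraction. Increase expressed relative to vehicle current (100%).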

[3] = Efflux ratio of apparent permeability across basolateral to apical over apical to basolateral membrane in human Caco-2 cells incubated for 30 mins by LC-MS/MS analysis; format: ADME, cell-based
[4] = target: T2, Transient receptor potential cation channel subfamily M member 5 (Mus musculus, UniProt Q9JJH7); assay: Agonist activity at mouse TRPM5 expressed in CHO-K1 cells maintained at 80 mV final holding potential by syncroPatch assay; format: cell-based; method in brief: as §1
T2 sequence (Q9JJH7 whole entry): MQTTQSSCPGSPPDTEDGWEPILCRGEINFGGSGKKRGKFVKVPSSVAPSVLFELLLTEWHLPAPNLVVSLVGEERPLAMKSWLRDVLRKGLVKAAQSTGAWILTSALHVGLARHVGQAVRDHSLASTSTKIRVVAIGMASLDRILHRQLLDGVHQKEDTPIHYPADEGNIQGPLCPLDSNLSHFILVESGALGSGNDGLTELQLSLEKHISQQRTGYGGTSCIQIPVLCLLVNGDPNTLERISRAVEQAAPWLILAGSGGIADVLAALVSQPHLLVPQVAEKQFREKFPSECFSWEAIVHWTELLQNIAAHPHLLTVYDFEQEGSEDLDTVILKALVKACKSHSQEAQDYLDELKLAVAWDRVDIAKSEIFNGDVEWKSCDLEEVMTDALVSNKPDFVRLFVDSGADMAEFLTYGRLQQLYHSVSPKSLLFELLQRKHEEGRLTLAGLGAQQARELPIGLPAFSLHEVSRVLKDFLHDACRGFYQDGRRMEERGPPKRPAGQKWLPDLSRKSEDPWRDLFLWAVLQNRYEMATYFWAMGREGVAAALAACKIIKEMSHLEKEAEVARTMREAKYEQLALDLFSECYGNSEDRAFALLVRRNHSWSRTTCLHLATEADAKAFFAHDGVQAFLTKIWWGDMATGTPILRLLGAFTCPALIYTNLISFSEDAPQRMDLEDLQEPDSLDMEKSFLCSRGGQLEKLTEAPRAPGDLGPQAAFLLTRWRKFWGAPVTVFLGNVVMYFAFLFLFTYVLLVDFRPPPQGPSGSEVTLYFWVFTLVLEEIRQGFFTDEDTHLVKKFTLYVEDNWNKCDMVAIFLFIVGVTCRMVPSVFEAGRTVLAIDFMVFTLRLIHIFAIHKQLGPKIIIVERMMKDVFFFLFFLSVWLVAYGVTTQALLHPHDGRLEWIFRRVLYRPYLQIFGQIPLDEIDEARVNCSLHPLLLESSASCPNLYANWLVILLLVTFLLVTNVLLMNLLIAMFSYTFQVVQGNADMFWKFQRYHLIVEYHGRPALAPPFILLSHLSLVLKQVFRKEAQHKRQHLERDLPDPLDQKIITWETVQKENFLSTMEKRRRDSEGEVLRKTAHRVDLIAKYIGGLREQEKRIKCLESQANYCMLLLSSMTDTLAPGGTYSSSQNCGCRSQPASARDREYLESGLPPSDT

[5] = target: Transient receptor potential cation channel subfamily M member 4 (Homo sapiens, UniProt Q8TD43); assay: Agonist activity at human TRPM4 expressed in CHO cells assessed as change in membrane potential by FLIPR assay
Chain of Transient receptor potential cation channel subfamily M member 4 (Q8TD43 whole entry): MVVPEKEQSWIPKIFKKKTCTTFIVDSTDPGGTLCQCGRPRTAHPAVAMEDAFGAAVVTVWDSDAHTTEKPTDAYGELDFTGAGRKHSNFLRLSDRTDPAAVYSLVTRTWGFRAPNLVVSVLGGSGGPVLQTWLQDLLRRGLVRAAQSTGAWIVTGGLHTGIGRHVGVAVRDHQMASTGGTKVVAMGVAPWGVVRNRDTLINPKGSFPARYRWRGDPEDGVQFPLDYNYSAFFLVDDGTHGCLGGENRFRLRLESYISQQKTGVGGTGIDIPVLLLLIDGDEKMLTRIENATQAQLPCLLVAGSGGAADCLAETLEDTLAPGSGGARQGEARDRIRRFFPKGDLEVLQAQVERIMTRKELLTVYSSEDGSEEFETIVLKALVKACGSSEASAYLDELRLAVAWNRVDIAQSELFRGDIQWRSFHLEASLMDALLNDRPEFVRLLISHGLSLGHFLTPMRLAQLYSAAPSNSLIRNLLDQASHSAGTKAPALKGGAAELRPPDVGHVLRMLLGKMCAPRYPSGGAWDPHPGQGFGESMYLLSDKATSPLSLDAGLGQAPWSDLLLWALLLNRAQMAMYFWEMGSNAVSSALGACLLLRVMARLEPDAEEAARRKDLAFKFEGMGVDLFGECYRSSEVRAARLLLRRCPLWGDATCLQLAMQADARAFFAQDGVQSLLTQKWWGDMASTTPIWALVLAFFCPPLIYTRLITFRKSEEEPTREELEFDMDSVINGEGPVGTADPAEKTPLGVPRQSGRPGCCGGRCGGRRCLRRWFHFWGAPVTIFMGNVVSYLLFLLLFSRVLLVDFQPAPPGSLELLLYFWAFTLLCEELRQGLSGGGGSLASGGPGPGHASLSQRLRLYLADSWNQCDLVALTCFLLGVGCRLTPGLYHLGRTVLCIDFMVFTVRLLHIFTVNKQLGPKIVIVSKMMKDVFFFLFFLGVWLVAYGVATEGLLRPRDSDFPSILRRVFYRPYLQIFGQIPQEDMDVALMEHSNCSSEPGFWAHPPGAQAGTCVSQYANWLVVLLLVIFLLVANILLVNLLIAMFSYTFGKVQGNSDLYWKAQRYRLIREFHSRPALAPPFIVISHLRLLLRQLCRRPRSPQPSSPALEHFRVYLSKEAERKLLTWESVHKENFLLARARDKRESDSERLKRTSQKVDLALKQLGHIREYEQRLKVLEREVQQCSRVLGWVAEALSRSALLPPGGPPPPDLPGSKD

[6] = target: Transient receptor potential cation channel subfamily A member 1 (Homo sapiens, UniProt O75762); assay: Agonist activity at human TRPA1 expressed in HEK cells assessed as increase in menthol-induced intracellular calcium level incubated for 2 hrs by FLIPR assay; format: cell-based
Chain of Transient receptor potential cation channel subfamily A member 1 (O75762 whole entry): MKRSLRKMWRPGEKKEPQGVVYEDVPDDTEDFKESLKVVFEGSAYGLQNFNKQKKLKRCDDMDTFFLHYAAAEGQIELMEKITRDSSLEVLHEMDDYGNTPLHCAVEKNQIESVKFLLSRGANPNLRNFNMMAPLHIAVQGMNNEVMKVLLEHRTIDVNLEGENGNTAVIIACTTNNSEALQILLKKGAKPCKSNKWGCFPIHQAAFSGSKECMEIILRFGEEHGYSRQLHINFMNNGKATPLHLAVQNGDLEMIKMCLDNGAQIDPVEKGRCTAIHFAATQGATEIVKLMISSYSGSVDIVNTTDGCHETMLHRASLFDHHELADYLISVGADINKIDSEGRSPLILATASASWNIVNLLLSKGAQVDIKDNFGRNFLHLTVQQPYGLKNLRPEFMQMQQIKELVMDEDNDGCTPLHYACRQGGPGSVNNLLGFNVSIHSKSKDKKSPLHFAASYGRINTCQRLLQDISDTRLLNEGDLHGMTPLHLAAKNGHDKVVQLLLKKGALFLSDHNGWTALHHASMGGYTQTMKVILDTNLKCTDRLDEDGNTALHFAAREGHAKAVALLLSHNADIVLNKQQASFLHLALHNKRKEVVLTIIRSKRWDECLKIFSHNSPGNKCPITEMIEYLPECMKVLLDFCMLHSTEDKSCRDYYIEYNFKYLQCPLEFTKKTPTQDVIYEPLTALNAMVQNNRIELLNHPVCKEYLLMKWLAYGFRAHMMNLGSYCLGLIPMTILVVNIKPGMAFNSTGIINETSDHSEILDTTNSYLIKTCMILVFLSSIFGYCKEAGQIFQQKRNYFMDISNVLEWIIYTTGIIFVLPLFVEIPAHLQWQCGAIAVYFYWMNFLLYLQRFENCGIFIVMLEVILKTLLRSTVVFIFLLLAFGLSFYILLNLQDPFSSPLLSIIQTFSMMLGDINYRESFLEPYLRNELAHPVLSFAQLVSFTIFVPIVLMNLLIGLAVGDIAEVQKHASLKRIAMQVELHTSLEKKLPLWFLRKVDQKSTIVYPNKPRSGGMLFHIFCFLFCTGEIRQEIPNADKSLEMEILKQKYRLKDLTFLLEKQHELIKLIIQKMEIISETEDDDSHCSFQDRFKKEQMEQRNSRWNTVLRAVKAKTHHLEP
Method in brief: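 HEK cells stably expressing hTRPA1, plated at 20,000/well 24 h ahead, loaded with calcium-6 dye plus 2.5 mM probenecid for 2 h at 37 °C. First FLIPR addition: 11-point 1:3 concentration series, read for 5 min, scaled to (−)menthol 1 mM final (100% control); pEC50 fitted. Final DMSO 0.5%; run at 37 °C.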

[7] = Apparent permeability across apical to basolateral membrane in human Caco-2 cells incubated for 30 mins by LC-MS/MS analysis; format: ADME, cell-based
[8] = Solubility of the compound in phospahte-buffered saline buffer at pH 7.4 incubated for 2 hrs by HPLC/UV analysis; format: physicochemical; conditions: phosphate-buffered saline
[9] = target: Transient receptor potential cation channel subfamily V member 4 (Homo sapiens, UniProt Q9HBA0); assay: Agonist activity at human TRPV4 expressed in HEK cells assessed as increase in GSK1016790A-induced intracellular calcium level measured after 1 hr by FLIPR assay; format: cell-based
Chain of Transient receptor potential cation channel subfamily V member 4 (Q9HBA0 whole entry): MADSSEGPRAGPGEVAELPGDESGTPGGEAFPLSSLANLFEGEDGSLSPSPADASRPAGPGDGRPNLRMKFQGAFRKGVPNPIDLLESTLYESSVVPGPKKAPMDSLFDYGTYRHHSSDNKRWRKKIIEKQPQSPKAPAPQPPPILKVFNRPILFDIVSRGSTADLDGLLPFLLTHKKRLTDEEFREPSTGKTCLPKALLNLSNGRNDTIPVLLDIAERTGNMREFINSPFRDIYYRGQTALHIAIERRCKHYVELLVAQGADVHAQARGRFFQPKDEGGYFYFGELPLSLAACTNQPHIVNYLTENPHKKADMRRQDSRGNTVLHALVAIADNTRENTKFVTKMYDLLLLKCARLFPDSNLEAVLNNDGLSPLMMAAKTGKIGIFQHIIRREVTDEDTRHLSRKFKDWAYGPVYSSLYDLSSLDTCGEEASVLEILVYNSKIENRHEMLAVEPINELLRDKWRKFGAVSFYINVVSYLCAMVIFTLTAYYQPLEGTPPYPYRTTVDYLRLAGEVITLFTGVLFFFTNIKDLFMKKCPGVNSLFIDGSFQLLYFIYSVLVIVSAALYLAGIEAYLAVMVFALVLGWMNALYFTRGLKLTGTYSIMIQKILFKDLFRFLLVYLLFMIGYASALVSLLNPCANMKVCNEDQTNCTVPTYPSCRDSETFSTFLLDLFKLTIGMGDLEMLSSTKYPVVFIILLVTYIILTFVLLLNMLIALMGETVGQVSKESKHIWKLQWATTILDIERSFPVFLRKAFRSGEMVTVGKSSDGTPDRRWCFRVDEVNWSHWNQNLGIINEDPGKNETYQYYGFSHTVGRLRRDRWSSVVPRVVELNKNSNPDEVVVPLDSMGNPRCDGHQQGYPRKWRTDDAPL

[10] = target: Transient receptor potential cation channel subfamily M member 8 (Homo sapiens, UniProt Q7Z2W7); assay: Agonist activity at human TRPM8 expressed in HEK cells assessed as increase in menthol-induced intracellular calcium level measured after 1 hr by FLIPR assay; format: cell-based
Chain of Transient receptor potential cation channel subfamily M member 8 (Q7Z2W7 whole entry): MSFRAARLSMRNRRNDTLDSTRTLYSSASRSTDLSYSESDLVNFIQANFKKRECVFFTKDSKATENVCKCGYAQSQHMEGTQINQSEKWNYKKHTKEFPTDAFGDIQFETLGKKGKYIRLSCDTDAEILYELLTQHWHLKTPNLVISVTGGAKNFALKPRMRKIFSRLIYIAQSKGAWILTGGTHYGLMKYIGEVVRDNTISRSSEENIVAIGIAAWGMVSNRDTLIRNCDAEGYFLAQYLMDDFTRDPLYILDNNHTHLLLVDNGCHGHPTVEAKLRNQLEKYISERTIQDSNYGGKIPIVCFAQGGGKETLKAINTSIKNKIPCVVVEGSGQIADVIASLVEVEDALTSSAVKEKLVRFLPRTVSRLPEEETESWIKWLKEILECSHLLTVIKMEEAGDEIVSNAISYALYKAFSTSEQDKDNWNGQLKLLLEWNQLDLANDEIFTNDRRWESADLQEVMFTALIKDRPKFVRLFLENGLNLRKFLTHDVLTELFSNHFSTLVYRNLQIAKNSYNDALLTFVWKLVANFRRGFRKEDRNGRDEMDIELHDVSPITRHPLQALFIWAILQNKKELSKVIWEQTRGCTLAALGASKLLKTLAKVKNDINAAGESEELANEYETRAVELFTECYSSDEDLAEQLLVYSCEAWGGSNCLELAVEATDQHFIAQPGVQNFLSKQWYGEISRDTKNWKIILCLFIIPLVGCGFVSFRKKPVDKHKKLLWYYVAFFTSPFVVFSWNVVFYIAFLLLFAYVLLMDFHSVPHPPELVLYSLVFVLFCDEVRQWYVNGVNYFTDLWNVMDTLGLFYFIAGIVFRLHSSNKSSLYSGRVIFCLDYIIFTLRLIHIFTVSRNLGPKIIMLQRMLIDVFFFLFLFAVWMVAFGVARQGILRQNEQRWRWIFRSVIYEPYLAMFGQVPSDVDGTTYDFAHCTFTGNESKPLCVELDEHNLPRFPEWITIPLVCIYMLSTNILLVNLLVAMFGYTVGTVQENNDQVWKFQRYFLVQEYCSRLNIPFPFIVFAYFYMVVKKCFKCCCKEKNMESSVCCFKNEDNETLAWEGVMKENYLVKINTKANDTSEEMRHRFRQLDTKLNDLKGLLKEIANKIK
Method in brief: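 HEK cells with stable hTRPM8, 20,000/well on poly-D-lysine plates 24 h ahead. Loaded with calcium-6 dye and 2.5 mM probenecid, 1 h at 37 °C then 1 h at rt. First-addition calcium rise scaled to (−)menthol 100 μM final (100% control); pEC50 derived from the concentration–response. Final DMSO 0.5%; assay at rt.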

[11] = Intrinsic clearance in mouse liver microsomes assessed per mg protein incubated up to 30 mins in presence of NADPH by LC-MS/MS analysis; format: ADME, Microsome
[12] = target: Transient receptor potential cation channel subfamily V member 1 (Homo sapiens, UniProt Q8NER1); assay: Agonist activity at human TRPV1 expressed in CHO cells assessed as increase in capsaicin-induced intracellular calcium level measured after 1 hr by FLIPR assay; format: cell-based
Method in brief: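 CHO cells stably expressing hTRPV1, plated at 10,000/well 24 h before the assay. Loaded with calcium-6 dye plus 2.5 mM probenecid for 1 h at 37 °C and 1 h at rt. FLIPR dual-addition protocol; agonist potency derived as pEC50.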

[13] = Intrinsic clearance in human liver microsomes assessed per mg protein incubated up to 30 mins in presence of NADPH by LC-MS/MS analysis; format: ADME, Microsome

Row | EC50 [1] [µM] | EC50 [2] [µM] | efflux ratio at 0.5 h [3] | EC50 [4] [µM] | EC50 [6] [µM] | Papp A→B at 0.5 h [7] [×10⁻⁶ cm/s] | solubility at 2 h [8] [µM] | EC50 [9] [µM] | EC50 [10] [µM] | microsomal CLint [11] [µL/min/mg] | EC50 [12] [µM] | microsomal CLint [13] [µL/min/mg] | SMILES | EC50 [5] [µM]
1 | 4.68 | 6.03 |  |  |  |  |  |  |  |  |  |  | Cn1c(Cl)cnc1CNc1ccc(Cl)cc1F | 
2 | 0.331 |  | 1.03 | 0.316 | > 15.8 | 21.9 | 215 (≈ 59.9 µg/mL) | > 15.8 | > 15.8 | 446 | > 15.8 | 109 | Cn1c(Cl)cnc1CNc1ccc2sncc2c1 | > 63.1
